From ChEMBL document CHEMBL5236619, “Design and Optimization of 1H-1,2,3-Triazole-4-carboxamides as Novel, Potent, and Selective Inverse Agonists and Antagonists of PXR” (J Med Chem, 2022)
The source made the active and inactive calls. No cut-off for these calls is given here.

Tests used:
HepG2 [1] = assay: Effect on CAR activity in human HepG2 cells co-expressing luciferase gene under control of CYP3A4 promoter by luciferase reporter assay; type: cell-based
[2] = biological target: T1, Oxysterols receptor LXR-alpha (Homo sapiens) (UniProt Q13133); assay: Effect on LXRalpha activity in GeneBLAzer LXRalpha-UAS-bla HEK 293T cells by fluorescence based analysis; type: cell-based
T1 sequence (whole entry): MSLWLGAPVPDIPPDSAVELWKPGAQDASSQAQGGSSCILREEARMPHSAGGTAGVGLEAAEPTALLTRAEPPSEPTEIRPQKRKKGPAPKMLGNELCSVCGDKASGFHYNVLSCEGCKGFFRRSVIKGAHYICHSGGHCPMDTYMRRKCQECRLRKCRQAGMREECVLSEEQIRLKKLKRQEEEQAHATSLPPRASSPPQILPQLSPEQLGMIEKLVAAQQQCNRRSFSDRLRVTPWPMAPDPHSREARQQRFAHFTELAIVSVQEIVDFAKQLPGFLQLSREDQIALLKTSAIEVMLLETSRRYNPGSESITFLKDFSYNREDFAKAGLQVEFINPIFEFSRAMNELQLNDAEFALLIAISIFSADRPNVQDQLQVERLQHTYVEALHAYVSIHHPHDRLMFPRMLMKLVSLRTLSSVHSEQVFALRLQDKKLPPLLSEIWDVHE
How it was run: (§1)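 Run in agonistic mode (compound alone) or antagonistic mode (compound plus an agonist). Each concentration tested in quadruplicate, at least three times. % activation or % inhibition plotted against concentration, with EC50 or IC50 derived from a sigmoidal dose–response fit.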

[3] = biological target: T2, Vitamin D3 receptor (Homo sapiens) (UniProt P11473); assay: Effect on VDR activity in GeneBLAzer VDR-UAS-bla HEK 293T cells by fluorescence based analysis; type: cell-based; how it was run: as §1
T2 sequence (whole entry): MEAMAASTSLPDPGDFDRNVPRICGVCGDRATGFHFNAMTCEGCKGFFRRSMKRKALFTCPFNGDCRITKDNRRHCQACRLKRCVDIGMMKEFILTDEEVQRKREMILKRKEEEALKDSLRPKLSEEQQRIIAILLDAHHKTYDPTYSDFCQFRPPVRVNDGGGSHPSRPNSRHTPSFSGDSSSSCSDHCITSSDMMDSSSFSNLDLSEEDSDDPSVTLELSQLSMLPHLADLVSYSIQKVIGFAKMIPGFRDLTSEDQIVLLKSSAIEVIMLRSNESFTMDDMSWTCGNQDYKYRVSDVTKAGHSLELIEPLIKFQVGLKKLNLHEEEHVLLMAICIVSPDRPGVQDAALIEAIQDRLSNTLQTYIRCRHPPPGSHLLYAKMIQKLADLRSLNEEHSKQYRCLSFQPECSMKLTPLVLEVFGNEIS

HEK-293T = assay: Cytotoxicity against HEK293T cells assessed as reduction in cell viability measured after 24 to 72 hrs by celltiter-glo luminescent cell viability assay; type: toxicity, cell-based; conditions: human, time 24-72 hrs
How it was run: (§2)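 Cells seeded at 2,500 per well for 1-day or 5,000 per well for 3-day exposure. Viability read by CellTiter-Glo luminescence. Staurosporine (56 μM) set as 100% cytotoxicity. Each concentration run in quadruplicate, at least three times. % cytotoxicity plotted and fitted to a sigmoidal dose–response curve. Means and SDs from three independent experiments.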

[4] = biological target: T3, Nuclear receptor subfamily 1 group I member 2 (Homo sapiens, UniProt O75469); assay: Agonist activity at human PXR in human HepG2 cells co-expressing luciferase gene under control of CYP3A4 promoter assessed as transcriptional activation at 30 uM incubated for 24 hrs by luminescence based analysis; type: cell-based; conditions: hepg2, 24 h
T3 sequence (O75469 whole entry): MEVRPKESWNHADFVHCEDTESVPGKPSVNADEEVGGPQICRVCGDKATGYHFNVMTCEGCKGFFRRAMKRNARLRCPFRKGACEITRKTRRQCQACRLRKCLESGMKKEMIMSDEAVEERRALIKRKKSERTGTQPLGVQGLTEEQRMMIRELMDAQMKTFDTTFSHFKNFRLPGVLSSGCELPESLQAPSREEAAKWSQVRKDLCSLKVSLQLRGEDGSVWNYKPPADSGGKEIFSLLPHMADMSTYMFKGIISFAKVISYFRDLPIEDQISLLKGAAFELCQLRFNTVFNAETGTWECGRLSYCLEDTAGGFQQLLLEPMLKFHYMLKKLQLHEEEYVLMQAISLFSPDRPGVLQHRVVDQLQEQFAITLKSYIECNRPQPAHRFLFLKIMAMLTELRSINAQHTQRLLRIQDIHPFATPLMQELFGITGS

HepaRG = assay: Cytotoxicity against human HepaRG cells assessed as reduction in cell viability measured after 24 to 72 hrs by celltiter-glo luminescent cell viability assay; type: toxicity, cell-based; conditions: time 24-72 hrs; how it was run: as §2
HepG2 [5] = assay: Cytotoxicity against human HepG2 cells assessed as reduction in cell viability measured after 24 to 72 hrs by celltiter-glo luminescent cell viability assay; type: toxicity, cell-based; conditions: time 24-72 hrs; how it was run: as §2
PXR (NR1I2) = biological target: T4, PXR (NR1I2) (Homo sapiens, UniProt O75469); assay: Inverse agonist activity at human PXR in human HepG2 cells co-expressing luciferase gene under control of CYP3A4 promoter assessed as inhibition in receptor basal activity at 10 uM incubated for 24 hrs by luminescence based analysis relative to control; type: cell-based
T4 sequence (O75469 whole entry): T3 sequence (O75469 whole entry)

[6] = Cytotoxicity against […] Hepa1-6 cells assessed as reduction in cell viability measured after 24 to 72 hrs by celltiter-glo luminescent cell viability assay; type: toxicity, cell-based; conditions: time 24-72 hrs; how it was run: as §2
[7] = biological target: T5, PXR (NR1I2) ligand binding domain (Homo sapiens, UniProt O75469); assay: Inhibition of BODIPY FL vindoline binding to recombinant human GST-tagged PXR LBD (111 to 434 residues) expressed in baculovirus infected insect cells at 10 uM incubated for 1 mins under shaking condition followed by 60 mins under dark condition by TR-FRET assay relative to control; conditions: probe BODIPY FL vindoline, time 61 min
T5 sequence (O75469 whole entry): T3 sequence (O75469 whole entry)

[8] = biological target: T6, Bile acid receptor (Homo sapiens) (UniProt Q96RI1); assay: Effect on FXR activity in GeneBLAzer FXR-UAS-bla HEK 293T cells by fluorescence based analysis; type: cell-based; how it was run: as §1
T6 sequence (whole entry): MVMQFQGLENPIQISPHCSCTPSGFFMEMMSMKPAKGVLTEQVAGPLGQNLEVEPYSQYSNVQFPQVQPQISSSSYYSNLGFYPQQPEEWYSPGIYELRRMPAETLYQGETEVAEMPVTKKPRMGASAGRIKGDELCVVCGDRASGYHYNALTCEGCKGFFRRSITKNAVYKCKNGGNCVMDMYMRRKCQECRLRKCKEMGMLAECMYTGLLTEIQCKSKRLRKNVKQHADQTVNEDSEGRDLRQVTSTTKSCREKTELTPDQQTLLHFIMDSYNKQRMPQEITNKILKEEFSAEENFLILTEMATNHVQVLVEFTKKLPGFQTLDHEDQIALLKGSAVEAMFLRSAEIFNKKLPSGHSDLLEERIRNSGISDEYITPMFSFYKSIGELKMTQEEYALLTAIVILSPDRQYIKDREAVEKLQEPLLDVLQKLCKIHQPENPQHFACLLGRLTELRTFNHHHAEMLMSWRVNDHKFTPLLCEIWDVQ

[9] = biological target: T7, Nuclear receptor subfamily 1 group I member 2 (Mus musculus, UniProt O54915); assay: Effect on mouse PXR activity by luciferase reporter assay; how it was run: as §1
T7 sequence (O54915 whole entry): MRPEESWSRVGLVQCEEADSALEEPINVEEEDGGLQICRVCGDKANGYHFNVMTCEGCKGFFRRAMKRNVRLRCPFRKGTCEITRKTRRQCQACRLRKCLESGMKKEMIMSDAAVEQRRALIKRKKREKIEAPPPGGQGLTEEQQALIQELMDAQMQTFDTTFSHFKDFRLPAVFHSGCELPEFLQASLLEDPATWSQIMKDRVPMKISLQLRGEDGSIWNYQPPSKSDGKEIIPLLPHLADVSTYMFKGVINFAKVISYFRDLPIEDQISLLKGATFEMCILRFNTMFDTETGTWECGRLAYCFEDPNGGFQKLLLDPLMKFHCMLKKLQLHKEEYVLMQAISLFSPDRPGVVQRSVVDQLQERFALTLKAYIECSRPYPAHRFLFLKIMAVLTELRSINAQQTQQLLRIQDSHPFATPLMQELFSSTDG

CCC[C@H](C)Oc1ccc(C(C)(C)C)cc1NC(=O)c1nnn(-c2cc(OC)ccc2OC)c1C
Activity (HepG2 [1]): inactive | Activity [2]: inactive | Activity [3]: inactive | Activity (HEK-293T): Non-Toxic | Activity [4]: Not Active | Activity (HepaRG): Non-Toxic | Activity (HepG2 [5]): Non-Toxic | inhibition at 24 h, 10 µM (PXR (NR1I2)): 125% | Activity [6]: Non-Toxic | inhibition at 1.017 h, 10 µM [7]: 87% | Activity [8]: inactive | Activity [9]: Not Active
